This is an account of results in publication PMC4066874 (Immunity, 2014).

Data set [1] deals with RORγt occupancy at genomic binding sites. Briefly: ChIP-seq for RORγt in Th17 cells treated with compound. Format: cell-based, mouse. Conditions: for RORγt sites with decreased (lower) ChIP signal: 2.5 μM TMP778, 10 μM TMP920, 96 h. An outline of the steps: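 Naive CD4+CD62Lhigh CD25− T cells (MACS then FACS sorted) were activated on plate-bound anti-CD3 and anti-CD28 (2 μg/ml each) with IL-6 (20 ng/ml) and TGF-β1 (1 ng/ml), plus IL-23 (10 ng/ml) from 48 h. Test compound (2.5 or 10 μM) or DMSO was present for 96 h. ChIP used anti-RORγt (AFKJS-9), with isotype IgG and RORγt-deficient cells as controls. Sequencing was single-end 36 bp.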

The test system of data set [2] is experimental autoimmune encephalomyelitis (EAE).
In data set [3] the test system is IL-17 production in Th17 cell cultures. The experiment in a line: IL-17 production during Th17 cell differentiation in vitro. Format: cell-based, mouse. The following applies: for effect on IL-17 production in Th17 cell cultures: Digoxin at 10 μM, TMP778 over a much broader dose range; for concentration at which the inhibitory effect on IL-17 production was lost: Th17 cell-polarizing conditions.

The subject of data set [4] is primary naïve CD4+ T cells under Th17 cell-polarizing conditions. The experiment in a line: cell proliferation of naïve CD4+ T cells under Th17 cell-polarizing conditions. Conditions: not RORγt-dependent.
In data set [5] the test system is GATA3 protein. The experiment in a line: GATA3 protein expression in Th17 cells. The class given is cell-based, mouse. The following applies: Th17 cells treated with compound.
The target in data set [6] is T1, RORβ (Homo sapiens, UniProt Q92753).
T1 sequence (Q92753 1-470): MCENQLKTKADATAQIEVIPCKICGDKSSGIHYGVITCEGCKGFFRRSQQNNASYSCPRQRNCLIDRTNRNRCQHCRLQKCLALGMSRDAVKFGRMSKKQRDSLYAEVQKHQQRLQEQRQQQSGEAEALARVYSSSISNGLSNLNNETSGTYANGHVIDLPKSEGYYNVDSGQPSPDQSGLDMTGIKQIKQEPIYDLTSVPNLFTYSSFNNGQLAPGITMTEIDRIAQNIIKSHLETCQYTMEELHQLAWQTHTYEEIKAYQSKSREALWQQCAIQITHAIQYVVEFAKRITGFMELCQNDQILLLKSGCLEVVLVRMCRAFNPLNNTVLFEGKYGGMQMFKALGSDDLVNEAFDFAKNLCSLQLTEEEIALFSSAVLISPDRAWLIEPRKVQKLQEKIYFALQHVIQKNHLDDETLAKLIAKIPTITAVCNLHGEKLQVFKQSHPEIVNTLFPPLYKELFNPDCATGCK
The experiment in a line: cell-based nuclear receptor reporter.

Data set [7] addresses T2, RORα (Homo sapiens, UniProt P35398).
T2 sequence (P35398 1-523): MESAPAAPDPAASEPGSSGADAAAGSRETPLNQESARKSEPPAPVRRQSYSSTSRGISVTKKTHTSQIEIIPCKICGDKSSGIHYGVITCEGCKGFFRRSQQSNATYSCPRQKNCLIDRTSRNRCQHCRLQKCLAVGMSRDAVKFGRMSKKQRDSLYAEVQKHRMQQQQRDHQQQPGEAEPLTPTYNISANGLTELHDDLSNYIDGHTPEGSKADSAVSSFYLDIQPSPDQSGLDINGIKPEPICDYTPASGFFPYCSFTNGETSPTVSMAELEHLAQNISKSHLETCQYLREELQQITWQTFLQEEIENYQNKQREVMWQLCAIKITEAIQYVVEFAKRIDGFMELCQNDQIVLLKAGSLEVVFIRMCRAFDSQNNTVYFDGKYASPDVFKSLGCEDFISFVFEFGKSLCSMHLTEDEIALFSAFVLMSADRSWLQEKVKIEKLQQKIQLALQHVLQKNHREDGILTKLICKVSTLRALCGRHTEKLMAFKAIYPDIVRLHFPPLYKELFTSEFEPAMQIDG
Briefly: cell-based nuclear receptor reporter.

Data set [8] deals with T3, RORγ (Homo sapiens, UniProt P51449).
T3 sequence (P51449 1-518): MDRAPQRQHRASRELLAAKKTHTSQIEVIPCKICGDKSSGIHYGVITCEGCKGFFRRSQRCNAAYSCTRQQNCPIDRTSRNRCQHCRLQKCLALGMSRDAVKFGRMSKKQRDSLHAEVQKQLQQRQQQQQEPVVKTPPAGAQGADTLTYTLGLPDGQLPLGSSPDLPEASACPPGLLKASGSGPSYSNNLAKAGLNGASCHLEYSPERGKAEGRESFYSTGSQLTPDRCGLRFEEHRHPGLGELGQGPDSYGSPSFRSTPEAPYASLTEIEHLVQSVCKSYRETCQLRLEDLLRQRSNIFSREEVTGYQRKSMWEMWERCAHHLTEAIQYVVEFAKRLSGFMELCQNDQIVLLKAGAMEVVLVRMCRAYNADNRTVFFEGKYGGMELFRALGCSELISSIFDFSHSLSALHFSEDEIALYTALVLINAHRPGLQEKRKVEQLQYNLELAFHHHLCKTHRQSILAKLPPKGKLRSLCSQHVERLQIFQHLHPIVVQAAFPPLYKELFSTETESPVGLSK
The experiment in a line: cell-based nuclear receptor reporter.

Data set [9] concerns IL-17 production in CD4+ T cells. The experiment in a line: IL-17 production from differentiated Th17 cells. Format: cell-based, mouse. The following applies: WT CD4+ T cells, MOG35-55 plus IL-23, 4 days. An outline of the steps: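 Female C57BL/6 mice (8–12 wk) were immunized s.c. in the flanks with MOG35-55 (100 μg/mouse) in CFA containing M. tuberculosis H37Ra extract. Draining LN cells were restimulated with MOG35-55 and IL-23 plus test compound or DMSO for 4 days. They were then given a 4 h PMA/ionomycin/GolgiStop restimulation, fixed and permeabilized, and stained intracellularly for IL-17 and IFNγ in CD4+ cells. Values are mean ± SD.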

Data set [10] deals with 22 other nuclear receptors. Briefly: luciferase assays for 22 other nuclear receptors. The class given is cell-based. The following applies: read-out: IC50 in luciferase assays for 22 other nuclear receptors.
The test system of data set [11] is primary naïve CD4+ T cells under Th17 cell-polarizing conditions.
Data set [12] deals with T4, RORγt ligand-binding domain (Homo sapiens, UniProt P51449).
T4 sequence (P51449 263-518 limits assumed): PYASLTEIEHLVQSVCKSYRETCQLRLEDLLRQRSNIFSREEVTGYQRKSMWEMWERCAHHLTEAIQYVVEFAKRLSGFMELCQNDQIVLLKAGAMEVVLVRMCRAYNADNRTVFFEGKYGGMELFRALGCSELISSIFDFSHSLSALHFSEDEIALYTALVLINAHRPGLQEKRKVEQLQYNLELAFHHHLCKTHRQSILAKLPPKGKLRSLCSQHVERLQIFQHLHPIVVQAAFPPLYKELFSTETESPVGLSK
The experiment in a line: FRET assay, RORγt ligand-binding domain and cofactor peptide SRC1. Conditions: read-out: IC50, inhibition of RORγt binding to the SRC1 peptide in the FRET assay. Format: biochemical.

Data set [13] has as its system CCR6- memory human T cells. The experiment in a line: transcription in human CCR6- memory T cells. The class given is cell-based.

Each structure is given as a SMILES string. Like-named read-outs stand apart in the source and are kept apart here.

With `C[C@H]1O[C@@H](O[C@H]2[C@@H](O)C[C@H](O[C@H]3[C@@H](O)C[C@H](O[C@H]4CC[C@@]5(C)[C@H](CC[C@@H]6[C@@H]5C[C@@H](O)[C@]5(C)[C@@H](C7=CC(=O)OC7)CC[C@]65O)C4)O[C@@H]3C)O[C@@H]2C)C[C@H](O)[C@@H]1O` [Digoxin, reference compound], in [1] (10 μM Digoxin, 96 h), the “effect on RORγt binding” value is on record as “intermediate”. The “dose that caused mouse death” value in data set [2] (per injection, subcutaneous twice daily) was above 100 µg. For the same compound, in [3], the “effect on IL-17 production in Th17 cell cultures” value is listed as “specifically inhibited IL-17 production” and the “concentration at which the inhibitory effect on IL-17 production was lost” value was below 2.5 µM. In addition, the “concentration at which toxic effects on cell growth start” value (“concentration at which toxic effects” below) in data set [4] was above 10 µM.

As for `CCS(=O)(=O)c1ccc(CC(=O)Nc2cc(Cl)c(-c3ccccc3OC(F)(F)F)c(Cl)c2)cc1` [GSK805], the “effect on severity of EAE” value in data set [2] (oral, 10 mg/kg daily from day 0) is recorded as “efficiently ameliorate the severity of EAE”. Also, the “Th17 cell responses in the CNS” value in data set [2] (oral, 30 mg/kg, day 14) was “strongly inhibits Th17 cell responses”. Besides, the GATA3 protein expression entry in [5] is reported as “increased GATA3 protein expression”. In data set [3] (GSK805 at 0.5 μM, 4 days), the “inhibition of IL-17 production during Th17 cell differentiation” value was “comparable inhibition of IL-17 production as TMP778 at 2.5 μM”.

As usually defined, the IC50 is the point on the concentration scale where inhibition reaches its midpoint. For the compound `Cc1ccc([C@@H](NC(=O)Cc2ccc3oc([C@@H](O)c4c(C)noc4C)cc3c2)c2ccccc2)c(C)c1` [TMP778], in data set [6], the “IC50 fold higher for RORβ than in RORγ assays” value is on record as “roughly 100 fold”. Also, the IC50 in data set [6] (read-out: IC50 for RORβ, luciferase reporter) was 1390 nM; in [7] (read-out: IC50 for RORα, luciferase reporter), 1240 nM; in data set [8] (read-out: IC50 for luciferase activity in RORγ assays), 17 nM; in [10], above 10000 nM; in data set [12] it was 5 nM. The “IC50 fold higher for RORα than in RORγ assays” value in data set [7] was “roughly 100 fold”. Moreover, the “new RORγt binding sites” value in data set [1] (2.5 μM TMP778) was determined as 179. For the same compound, in data set [1] (2.5 μM TMP778), the “new RORγt binding sites as share of peaks observed with compound” value was 8.2 % of peaks. Also, the “RORγt sites with decreased (lower) ChIP signal” value in [1] is listed as 55 % of sites. Besides, the “percentage of IL-17+ T cells in the CNS” value in data set [2] (subcutaneous twice daily, day 21 after EAE induction) is “most strongly reduced the percentage of IL-17^+ T cells in the CNS”. The “inhibition of IL-17 production from differentiated Th17 cells” value in data set [9] is recorded as “the most potent inhibition”. Also, the GATA3 protein expression result in data set [5] was “increased expression of GATA3 protein”. In data set [11], the “concentration at which toxic effects” value was above 2.5 µM. Moreover, in data set [3], the “effect on IL-17 production in Th17 cell cultures” value is given as “efficiently decreased IL-17 production”. Moreover, the “effect on transcription in population depleted for Th17 cells” value in [13] is recorded as “no differentially expressed genes with a fold cutoff over 1.5”.

As for `Cc1ccc(C(NC(=O)Cc2ccc(OCc3c(C)noc3C)cc2)c2ccccc2)c(C)c1` (stereo not shown) [TMP920], the figures for the IC50 in data set [8] (read-out: IC50 in RORγ assays), in data set [10] and in data set [12] were 1100 nM, above 10000 nM and 30 nM, respectively. Moreover, the “RORγt sites with decreased (lower) ChIP signal” value in data set [1] is 77 % of sites. Further, the “concentration at which toxic effects” value in data set [11] was above 10 µM. Moreover, the “concentration at which the inhibitory effect on IL-17 production was lost” value in data set [3] is below 2.5 µM.
